CAL PDZ FP-1: CAL PDZ (human) peptide binding inhibition; AID 602252; inhibition, % at 24.9 µM; hit rate 0.92% among 300,000; Q9HD26; purified CAL PDZ, TMR-peptide fluorescence polarization, 1 h;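 active = mean inhibition of at least 30% with at least half of replicates also reaching 30%; inconclusive = no clear call, values can overlap the other calls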;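 note: 0% = DMSO neutral control and 100% = excess unlabeled competitor peptide PRC23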
CAL PDZ FP-2: inhibitors of human CAL PDZ peptide binding; hit rate 0.02% among 330,000; purified CAL PDZ, TMR-peptide fluorescence polarization, 1 h; Q9HD26; AID 504414; inhibition, % at 20 µM;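 active = highest replicate inhibition of at least 40%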;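 note: plate controls were DMSO neutral control wells for no effect and unlabeled competitor peptide control wells for full effect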
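System: purified tagged CAL PDZ domain construct (CerCALP). Schedule: 1 h incubation at room temperature before polarization reading. Medium: 25 mM sodium phosphate pH 7.4, 150 mM NaCl, TCEP, IgG, Thesit. Read-out: percent inhibition from loss of millipolarization. Measured by: FP readout, S and P plane fluorescence. Probe or stimulus: fluorescent TMR peptide probe.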
PGC1a acetyl inh: lowers PGC1a acetylation signal in U2OS cells; AlphaScreen anti-acetyl-lysine; with virally co-expressed GCN5 acetyltransferase; inhibition, % at 15.6 µM; hit rate 0.17% among 350,000; AID 651687;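 active = every replicate shows inhibition of at least 40%; inconclusive = mean inhibition at least 40% but some replicate below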;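 note: 0% = neutral control wells and 100% = positive control wells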
ARNT-TACC3 inh: ARNT/TACC3 interaction disruption; Q9Y6A5; AlphaScreen His-ARNT PAS-B/GST-TACC3 binding, luminescence; TACC3 fragment carries E629A point mutation; inhibition, % at 9.99 µM; hit rate 0.66% among 390,000; AID 623870;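 active = mean inhibition of replicates at least 50% and at least half of replicates each reaching 50%; inconclusive = half or more replicates reach 50% but mean below 50%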;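 note: 0% = complete ARNT plus TACC3 wells and 100% = ARNT alone without TACC3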
miR-122 sensor: inhibitors of miR-122 in Huh7 cells; Huh7 miR-122 Renilla luciferase sensor, 48 h; neutral wells = 0, positive control = 100; activation (reporter increase), % at 12.5 µM; hit rate 0.3% among 340,000;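 active = mean replicate activation score at least 90 and every replicate individually at or above 90; inconclusive = only one of the two criteria met; inactive = neither criterion met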;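 note: higher luciferase means less miR-122 activity so hits act as miR-122 inhibitors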
F508del corr: CFTR F508del correction in bronchial cells. activity (quench increase), % at 7.58 µM. hit rate 0.36% among 350,000. CFBE cells, YFP halide quenching; stimulated with forskolin plus potentiator P3; % fluorescence drop versus neutral controls. AID 720511;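 active = mean added fluorescence quench of at least 8% versus neutral control, with both replicates also reaching 8%; inconclusive = only one of the mean or replicate conditions met; inactive = mean below 8% and not both replicates reaching 8%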;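 note: cells transiently co-express mutant CFTR-F508del with the halide-sensitive YFP; corrector assay measuring rescue of mutant channel to the surface after 24 h compound exposure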
Numbers without * were called inactive; ! = a repeat was not active; [ ] = dose if it differs, or a comment. Most compounds without a hit are left out; they make up all but 1.7% or so of the library.

Screening CCCNC(=O)Nc1ccc2c(c1)OC[C@H](C)N(C(=O)c1ccccc1F)C[C@H](C)[C@@H](OC)CN(C)C2=O returned PGC1a acetyl inh 0.2 and F508del corr -0.7.
`Cc1cc(C(=O)N/N=C/c2ccc3c(c2)OCO3)c2ccccc2n1` gave CAL PDZ FP-1 -7.7, CAL PDZ FP-2 0.6, PGC1a acetyl inh -21.6, ARNT-TACC3 inh -14.6 and F508del corr 19.4*.
`COCCOCC(O)CN1CCN(c2ccccc2)CC1` (stereo unspecified) gave CAL PDZ FP-1 31.8*, CAL PDZ FP-2 -0.2, PGC1a acetyl inh 5.8 and miR-122 sensor 7.6.
O=C(C[C@@H]1CC[C@@H](NC(=O)C2CCOCC2)[C@@H](CO)O1)Nc1nccs1 was read as PGC1a acetyl inh 4.4, ARNT-TACC3 inh -1.3 and F508del corr -3.9.
Screening O=S(=O)(NCC[C@@H]1CC[C@H](NS(=O)(=O)c2ccccc2Cl)[C@H](CO)O1)c1ccc(F)cc1 returned PGC1a acetyl inh -8.5, ARNT-TACC3 inh -7.6 and F508del corr -0.2.
Screening O=C(O)c1cncc(C#Cc2ccccc2)c1 returned CAL PDZ FP-1 -2.9, CAL PDZ FP-2 -2.4, ARNT-TACC3 inh -7.0 and F508del corr -0.9.
COc1ccc2nc3cc(Cl)ccc3c(Nc3cc(C(C)C)c(O)cc3C)c2c1 was read as CAL PDZ FP-1 -2.4, CAL PDZ FP-2 1.9, ARNT-TACC3 inh -16.7 and F508del corr -1.2.
`C[C@@H]1CCCCO[C@@H](CN(C)C(=O)Nc2ccc(F)cc2)[C@H](C)CN([C@@H](C)CO)C(=O)c2cc(NC(=O)C3CCCCC3)ccc2O1` gave PGC1a acetyl inh -13.4, ARNT-TACC3 inh -11.1, miR-122 sensor -4.2[16.7 µM] and F508del corr 0.0.
For CC1C(=O)NN=C1C(=O)N/N=C\c1ccc(O)cc1O (stereo unspecified) the results were CAL PDZ FP-2 -0.1, ARNT-TACC3 inh 78.9* and miR-122 sensor -1.7.
C[C@@H]1CN([C@H](C)CO)C(=O)c2cccc(NC(=O)c3ccc(-c4nccs4)cc3)c2O[C@H]1CN(C)S(=O)(=O)c1cn(C)cn1 was read as PGC1a acetyl inh 4.9, ARNT-TACC3 inh -1.9, miR-122 sensor -4.0[16.7 µM] and F508del corr -2.1.
COc1ccccc1Nc1nc(N)nc(CN2CCOCC2)n1 was read as CAL PDZ FP-2 -0.1, PGC1a acetyl inh -4.2, ARNT-TACC3 inh 36.2, miR-122 sensor -1.4 and F508del corr 0.8.
`OC(CNCc1ccccn1)c1ccccc1` (stereo unspecified) gave CAL PDZ FP-1 2.9, CAL PDZ FP-2 -2.1 and ARNT-TACC3 inh 48.4*.
O=[N+]([O-])c1ccc(NN=Cc2ccc(O)cc2)nc1 was read as CAL PDZ FP-1 -1.2, CAL PDZ FP-2 0.6, PGC1a acetyl inh -26.8, ARNT-TACC3 inh -2.7 and F508del corr 0.0.
For Cn1c(N)c(C(=O)COC(=O)c2ccccn2)c(=O)n(C)c1=O the results were CAL PDZ FP-1 2.8, CAL PDZ FP-2 -1.3, PGC1a acetyl inh 3.5, ARNT-TACC3 inh -0.8, miR-122 sensor -7.0 and F508del corr -2.5.
For CCN(C(=O)Nc1cccc(Cl)c1)c1ccccc1 the results were CAL PDZ FP-2 0.9, PGC1a acetyl inh -3.8, ARNT-TACC3 inh -4.7, miR-122 sensor -8.9 and F508del corr -5.0.
CCOc1ccc(Nc2nc(NCc3ccco3)nc(N)c2[N+](=O)[O-])cc1 was read as CAL PDZ FP-1 -4.7, CAL PDZ FP-2 -0.6, PGC1a acetyl inh 72.4*, ARNT-TACC3 inh -3.1 and F508del corr 2.7.
`COC(=O)C[C@H]1CC[C@@H](N)[C@H](CO)O1` gave PGC1a acetyl inh 2.4, ARNT-TACC3 inh 0.2 and F508del corr -2.6.
`COc1ccccc1NC(=O)CNC(c1ccccc1)c1ccccc1` gave CAL PDZ FP-1 32.8*, CAL PDZ FP-2 2.2, miR-122 sensor 6.9 and F508del corr -0.2.
`CCc1ccccc1NC(=O)c1cnn(-c2ccccc2)c1C` gave CAL PDZ FP-1 75.3*, PGC1a acetyl inh -15.3, ARNT-TACC3 inh -5.5, miR-122 sensor -5.4 and F508del corr 0.9.
For O=C(Nc1ccnn1C1CCN(Cc2ccccc2)CC1)C1CCCC1 the results were CAL PDZ FP-1 -2.8, CAL PDZ FP-2 -0.6, ARNT-TACC3 inh -0.9, miR-122 sensor 4.8 and F508del corr -0.1.
Oc1c(CN2CCN(c3ccccn3)CC2)cc(Cl)c2cccnc12 was read as CAL PDZ FP-1 1.7, CAL PDZ FP-2 -0.2, PGC1a acetyl inh 13.6, ARNT-TACC3 inh 59.6* and miR-122 sensor -19.0.
For Cc1cc(C(=O)NCC2COc3ccccc3O2)c2ccccc2n1 (stereo unspecified) the results were CAL PDZ FP-1 62.3*, CAL PDZ FP-2 -1.6, PGC1a acetyl inh 1.9, ARNT-TACC3 inh -48.0 and F508del corr -0.6.
`O=C(C[C@@H]1CC[C@@H]2[C@H](COC[C@@H](O)CN2C(=O)Nc2ccc(F)cc2)O1)NCCc1ccccc1` gave PGC1a acetyl inh -5.1, ARNT-TACC3 inh -1.0, miR-122 sensor -5.2[16.7 µM] and F508del corr -2.3.
`CSc1ccc(S(=O)(=O)NC2CC3CCC2C3)cc1` (stereo unspecified) gave CAL PDZ FP-1 -2.3, CAL PDZ FP-2 1.9, PGC1a acetyl inh -8.3, ARNT-TACC3 inh -2.3, miR-122 sensor 104.4* and F508del corr 1.2.
COc1cccc(N2CCN(CC(=O)NCc3ccccc3)CC2)c1 was read as CAL PDZ FP-1 50.4*, CAL PDZ FP-2 0.0, PGC1a acetyl inh -1.2, ARNT-TACC3 inh -4.6, miR-122 sensor 5.1 and F508del corr -2.7.
For COc1cc(CN2C[C@@H]3N[C@H](C2)C3c2ccc(-c3ccccc3C)cc2)cc(OC)c1 (stereo partly specified) the results were PGC1a acetyl inh 104.6*! and F508del corr -6.4.
`O=C(O)CCN1C(=O)/C(=C/c2ccc(-c3nc4ccccc4s3)o2)SC1=S` gave CAL PDZ FP-1 0.5, CAL PDZ FP-2 2.4, PGC1a acetyl inh -2.8, ARNT-TACC3 inh 63.5* and miR-122 sensor -1.2.
Screening CC(=NNC(=S)N1CC2CCC(CC2)C1)c1cnccn1 returned CAL PDZ FP-1 -6.0, CAL PDZ FP-2 -0.1, ARNT-TACC3 inh 51.3* and F508del corr 10.7*.
`COc1ccccc1/C=C/C=N/NC(=O)CCn1cnc2ccccc21` gave CAL PDZ FP-2 -2.5, PGC1a acetyl inh -6.3, ARNT-TACC3 inh 10.4 and F508del corr 12.7*.
Cc1ccc(S(=O)(=O)Nc2ccc3nc(N)sc3c2)cc1 was read as CAL PDZ FP-1 8.9, CAL PDZ FP-2 -2.7, ARNT-TACC3 inh 23.8 and miR-122 sensor 268.3*.

Bioassay records as filed in PubChem.
